# Screening results from PubChem.
# RAD52 inh – inhibitors of human RAD52 DNA annealing; recombinant RAD52 DNA annealing, FRET fluorescence; AID 651710; hit rate 0.46% among 360,000; P43351; inhibition, % at 18.7 µM;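 active = every replicate showing at least 50% inhibition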
# RAD54 branch – blocks human RAD54 Holliday junction branch migration. inhibition, % at 10.4 µM. hit rate 0.14% among 360,000. AID 602329. FAM/BHQ fluorescence. Q92698;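 active = mean normalized replicate activity at least 40 and at least half of replicates scoring 40 or more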;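 note: 0% = median of neutral control wells and 100% = median of positive control wells; inhibitors cause a drop in the FAM fluorescence signal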
# Target sequence (Q92698 whole entry, looked up): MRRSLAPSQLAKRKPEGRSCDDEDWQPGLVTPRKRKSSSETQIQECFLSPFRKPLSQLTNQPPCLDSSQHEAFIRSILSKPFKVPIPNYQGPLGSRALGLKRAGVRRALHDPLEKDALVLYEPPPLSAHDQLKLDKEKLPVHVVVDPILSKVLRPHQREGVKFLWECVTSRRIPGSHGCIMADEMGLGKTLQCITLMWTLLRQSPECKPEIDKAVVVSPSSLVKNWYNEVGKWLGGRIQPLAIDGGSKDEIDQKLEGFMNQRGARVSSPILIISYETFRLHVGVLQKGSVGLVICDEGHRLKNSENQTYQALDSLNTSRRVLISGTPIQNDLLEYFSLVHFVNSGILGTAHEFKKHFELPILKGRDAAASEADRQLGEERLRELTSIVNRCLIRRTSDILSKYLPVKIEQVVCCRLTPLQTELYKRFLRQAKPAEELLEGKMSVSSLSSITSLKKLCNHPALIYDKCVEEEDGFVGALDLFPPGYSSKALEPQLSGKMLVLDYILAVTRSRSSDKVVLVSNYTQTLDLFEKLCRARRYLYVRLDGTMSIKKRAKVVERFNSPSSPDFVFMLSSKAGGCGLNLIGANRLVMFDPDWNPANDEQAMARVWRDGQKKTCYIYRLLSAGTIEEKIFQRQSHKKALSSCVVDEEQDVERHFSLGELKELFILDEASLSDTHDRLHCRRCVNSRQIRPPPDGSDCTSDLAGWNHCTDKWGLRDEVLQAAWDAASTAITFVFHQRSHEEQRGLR
# FN deposition inh – fibronectin deposition inhibition | AID 743247 | hit rate 0.086% among 350,000 | AH1F fibroblasts, Alexa488-fibronectin deposition fluorescence, overnight | inhibition, % at 12.6 µM;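 active = mean inhibition across replicates of 30% or more, regardless of how many single replicates reach that level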;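 note: positive control wells lacked labelled fibronectin entirely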
#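 Schedule: 1 h cell adhesion before compound, then overnight fibronectin incubation; test system: AH1F fibroblast monolayer depositing Alexa488-labelled fibronectin into matrix; quantity: 10000 AH1F cells per well; probe or stimulus: fluorescent fibronectin at 24 nM final; signal: fluorescence, ex 485 nm, em 525 nm; evaluation: percent inhibition as loss of matrix-bound fibronectin fluorescence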
# N-glyco inh – N-linked glycosylation inhibition | D54 ERlucT glycosylation luciferase reporter, 24 h; percent of 100 nM tunicamycin response | reporter increase, % at 12.5 µM | hit rate 0.23% among 360,000 | AID 588692;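 active = mean luciferase reporter signal, scaled so untreated is 0 and the glycosylation-blocking control 100, at or above a set limit in every replicate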;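 note: luciferase carries N-glycosylation sites so blocking glycosylation raises the light; 0% = median of neutral control wells and 100% = median of 100 nM tunicamycin wells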
# AF4-AF9 inh – blocks AF4 peptide binding to human AF9; P42568; AlphaScreen, biotin-AF4 peptide binding to FLAG-AF9; inhibition, % at 10 µM; hit rate 0.47% among 350,000;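 active = every replicate reaching a set inhibition limit, whatever the replicate mean, cut at about 25% in these data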;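 note: 0% = plate neutral control median and 100% = total signal loss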
# NSD2 HMT inh – NSD2 (human) methyltransferase inhibition | O96028 | inhibition, % at 12.5 µM | AID 743445 | hit rate 0.54% among 310,000 | NSD2 peptide methylation, AlphaScreen, 120 min; in the data active = inhibition above about 50%
# Numbers without * were called inactive; . = not tested or not shown. Only some compounds are listed: those with a hit (about 1.2% of all), similar ones and a draw of the others.
SMILES,RAD52 inh,RAD54 branch,FN deposition inh,N-glyco inh,AF4-AF9 inh,NSD2 HMT inh
O=C(Cc1ccc2c(c1)OCCO2)N1CCN(S(=O)(=O)c2cccc(Cl)c2Cl)CC1,-1.9,-1.4,3.5,2.5,29.9*,0.4
CCC(=O)N[C@@H]1C=C[C@H](CC(=O)NCc2ccccc2F)O[C@H]1CO,7.9,5.2,.,.,0.8,.
C[C@@H]1CN([C@@H](C)CO)C(=O)c2cc(NC(=O)c3ccncc3)ccc2O[C@@H](C)CCCCO[C@@H]1CN(C)Cc1ccc(C(=O)O)cc1,59.2*,3.4,.,.,-3.0,.
CCCCn1c(SCC(=O)c2ccc(O)c(O)c2)nc2ccsc2c1=O,.,.,.,0.3,.,36.4
c1ccc(CN2CCC(=NNc3nc4ccccc4[nH]3)CC2)cc1,-7.0,1.3,.,2.6,34.1*,5.7
C[C@H](CO)N1C[C@H](C)[C@@H](CN(C)C(=O)N[C@H](C)c2ccccc2)OCc2ccccc2-c2c(n(C)c3ccccc23)C1=O,17.9,6.9,-0.8,.,4.0,.
CC(C)N1CCN(c2ccc(OC[C@H]3CO[C@](Cn4cncn4)(c4ccc(Cl)cc4Cl)O3)cc2)CC1,21.2,-2.0,0.6,-0.7,36.2*,.
COc1ccc(S(=O)(=O)N2CCCCN3[C@H](CO)[C@H](c4ccc(C5=CCCCC5)cc4)[C@H]3C2)cc1,59.8*,-6.3,.,.,1.4,.
C[C@@H]1CCCCO[C@H](CN(C)Cc2ccc(C(=O)O)cc2)[C@H](C)CN([C@H](C)CO)C(=O)c2cc(NC(=O)c3ccncc3)ccc2O1,103.0*,4.5,.,.,-3.2,.
CCNC(=O)C[C@@H]1CC[C@H]2[C@H](COc3ccc(NC(=O)Nc4ccc(Cl)cc4)cc3C(=O)N2C)O1,0.5,9.5,-2.2,.,1.0,.
COC(=O)NC(=C(Cl)Cl)S(=O)(=O)c1ccccc1,.,-6.8,.,50.7*,.,4.5
CCCCNC(=O)c1cc(-c2ccc(F)cc2)on1,.,-0.7,.,37.0*,.,-1.2
Cc1sc2ccccc2c1CNC[C@H]1O[C@@H](n2ccc(N)nc2=O)[C@H](O)[C@@H]1O,-14.5,6.8,2.4,0.6,-4.9,.
O=S(=O)(/C(=C/c1ccc(C(F)(F)F)cc1)c1nc2ccccc2[nH]1)c1ccccc1,.,.,64.8*,-10.1,.,1.4
CC(=O)c1cc2c(cc1NC(=O)c1cc(C)nn1-c1ccccc1)OCO2,-9.1,4.5,9.1,18.5,34.2*,.
CCNC(=O)C[C@H]1CC[C@H]2[C@@H](COC[C@H](O)CN2C(=O)C2CC2)O1,-11.7,4.5,-8.9,.,-1.1,.
O=C(NCc1ccc(F)cc1)[C@@H]1N[C@@H]2c3ccc(-c4ccccc4)c(=O)n3C[C@@H]2[C@H]1CO,-0.3,6.3,.,.,3.0,.
CN(C)C(=O)c1cccc(-c2cnc3c(NC=O)cc(-c4cccc(C(F)(F)F)c4)cn23)c1,-30.4,11.8,-1.6,11.2,-0.7,-1.1
COc1ccc(CN(C)C[C@H]2OCCCC[C@@H](C)Oc3ccc(NS(=O)(=O)c4ccc(Cl)cc4)cc3C(=O)N([C@H](C)CO)C[C@H]2C)cc1,54.8*,-12.0,-1.1,.,6.7,.
O=C1[C@@H]2[C@@H](CC(COc3ccccc3)=C([C@H](O)c3ccccc3)[C@@H]2CO)C(=O)N1Cc1ccccc1,5.8,.,.,.,3.1,.
COc1cccc(S(=O)(=O)N(C)C[C@@H]2Oc3ncc(C#CC(C)(C)O)cc3C(=O)N([C@H](C)CO)C[C@@H]2C)c1,-8.0,-1.4,.,.,-2.6,.
C[C@H](CO)N1C[C@H](C)[C@@H](CN(C)Cc2ccc(-c3ccccc3)cc2)Oc2ccc(N(C)C)cc2C1=O,3.8,-9.4,.,.,29.3*,.
O=C1N[C@H]2CC=C[C@H]2N(Cc2cccs2)c2ccccc21,-8.1,-6.0,11.6,54.1*,-3.5,.
Oc1c(Cl)cc(CN2CCOCC2)c2cccnc12,-14.7,3.0,.,2.3,34.9*,4.2
COc1ccc(CN(C)C[C@@H]2Oc3ccc(NC(=O)Nc4ccc5c(c4)OCO5)cc3C(=O)N([C@@H](C)CO)C[C@@H]2C)cc1,-7.7,9.2,.,.,6.8,.
SMILES,RAD52 inh,RAD54 branch,FN deposition inh,N-glyco inh,AF4-AF9 inh,NSD2 HMT inh
O=c1c2cc(N3CCOCC3)ccc2[nH]c(=S)n1Cc1ccc(Cl)cc1,.,-0.4,41.1*,1.0,.,0.3
Nc1ccc(C(=O)O)c(O)c1,-7.4,4.2,-3.6,3.9,9.3,.
COC(=O)C[C@H]1CC[C@H]2[C@@H](COc3ccc(NC(=O)CN(C)C)cc3C(=O)N2C)O1,.,.,-20.5,.,.,.
C[C@@H]1CN([C@@H](C)CO)S(=O)(=O)c2ccc(C#Cc3ccccc3)cc2O[C@@H]1CN(C)C(=O)CN(C)C,50.5*,-2.9,16.0,.,13.3,.
COc1ccc(CN(C)C[C@H]2OCCCC[C@@H](C)Oc3ccc(NS(=O)(=O)c4ccc(Cl)cc4)cc3C(=O)N([C@@H](C)CO)C[C@H]2C)cc1,54.7*,-6.7,0.0,.,9.8,.
CN(C)C(CNC(=O)CSc1nc2sc3c(c2c(=O)n1C)CCCC3)c1ccccc1 (centres undefined),3.2,5.3,.,33.2*,4.7,0.0
O=C(N/N=C\c1c(O)ccc2ccccc12)c1ccc(O)cc1,-19.4,-2.8,10.0,-6.3,-4.1,1.6
C/C(=N\NC(=O)c1ccc(Cn2cc([N+](=O)[O-])cn2)o1)c1cccc(NC(=O)c2cccnc2)c1,10.8,-8.3,31.2*,2.3,4.0,-0.2
CCc1nc2ccc(C(=O)NCCc3c[nH]c4ccccc34)cn2c1N(C=O)CCC(C)C,-100.6,8.8,-7.4,64.4*,6.2,1.1
COc1ccccc1OCC(=O)Nc1ccc(S(=O)(=O)N2CCN(C)CC2)cc1,-10.1,-12.5,6.2,-0.7,3.5,3.6
CCc1ccc(N(C(=O)CNC(=O)c2ccco2)C(C(=O)NCC2CCCO2)c2ccccc2)cc1 (centres undefined),-12.7,.,4.9,2.2,-1.0,0.4
Nc1ccc(N2CCN(c3ccc(Cl)c(Cl)c3)CC2)cc1,-14.0,.,-3.1,2.0,27.4*,6.8
COc1cc2c(cc1O)C=[N+](Cc1cccc(OC(F)(F)F)c1)CC2,9.5,-10.4,.,.,1.4,.
C[C@@H]1CCCCO[C@@H](CN(C)Cc2ccc(C(=O)O)cc2)[C@@H](C)CN([C@@H](C)CO)C(=O)c2cc(NC(=O)c3ccncc3)ccc2O1,104.9*,4.0,.,.,-2.6,.
CCN1CCN(CCCNC(=O)CCC(=O)N2CC(C)Oc3ccc(C)cc32)CC1 (centres undefined),5.7,-2.5,-5.9,0.8,48.9*,.
CC(C)c1cn(CC[C@@H]2CC[C@H](NS(=O)(=O)c3ccccc3)[C@H](CO)O2)nn1,-1.1,3.2,.,.,-1.6,.
C=CCOC(=O)[C@H]1[C@@H]2C(=O)O[C@@H](c3ccccc3)[C@@H](c3ccccc3)N2[C@@H](c2ccc(OCCOC(=O)[C@H]3C[C@H]4C(=O)N[C@@H](CC(C)C)C(=O)N4[C@H]3c3cccc(OCCO)c3)cc2)[C@]12C(=O)Nc1ccccc12,6.1,.,.,.,-1.6,.
CO[C@H]1CN(C)C(=O)c2ccc(NC(=O)C3CC3)cc2OC[C@@H](C)N(Cc2cccnc2)C[C@H]1C,1.8,1.2,-9.1,.,-2.2,.
Cc1cccn2c(=O)c3cc(C(=O)NCCc4ccccc4)c(=N)n(Cc4ccco4)c3nc12,2.3,-23.6,0.6,6.2,-7.6,-7.3
